# Assay results: ChEMBL document CHEMBL1144804, “Sesquiterpene quinones and related metabolites from Phyllosticta spinarum, a fungal strain endophytic in Platycladus orientalis of the Sonoran Desert” (J Nat Prod, 2008)
# The source made the active and inactive calls. No cut-off for these calls is given here.
# Key:
# Format in all cases: functional, cell-based
# [1] = test system: NIH3T3; experiment: Induction of apoptosis in mouse NIH3T3 cells assessed as accumulation at subG1 phase at 0.5 ug/ml after 24 hrs by flow cytometry
# [2] = test system: PC-3M; experiment: Induction of apoptosis in human PC3M cells assessed as accumulation at subG1 phase at 0.5 ug/ml after 24 hrs by flow cytometry
# In short: (§1)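 PC-3M cells at about 75% confluency were seeded at 2.5 × 10^5 cells/well and left to reattach overnight at 37 °C in 5% CO2. They were then treated for 24 h in RPMI 1640 with 10% FBS, penicillin 100 IU/mL, streptomycin 50 µg/mL and Glutamax 2 mM. Controls were 0.1% DMSO (negative) and 0.5 µg/mL nocodazole (positive). Floating and adherent cells were pooled, PBS-washed, stained for DNA content with Guava cell cycle reagent, and scored as % sub-G1 by flow cytometry.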
# [3] = Antiproliferative activity against human PC3M cells by MTT assay; conditions: PC-3M
# In short: (§2)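 Cells were exposed to serial dilutions of DMSO-dissolved samples for 72 h in RPMI 1640 with 10% fetal bovine serum and glutamax. Viability was read by the tetrazolium (MTT) colorimetric assay as inhibition of proliferation.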
# [4] = test system: NCI-H460; experiment: Antiproliferative activity against human NCI-H460 cells by MTT assay; in short: as §2
# [5] = test system: MIA PaCa-2; experiment: Antiproliferative activity against human MIAPaCa2 cells by MTT assay; in short: as §2
# [6] = test system: PC-3M; experiment: Induction of apoptosis in human PC3M cells assessed as accumulation at subG1 phase at 2.5 to 10 uM after 24 hrs by flow cytometry; in short: as §1
# [7] = test system: NIH3T3; experiment: Induction of apoptosis in mouse NIH3T3 cells assessed as accumulation at subG1 phase at 2.5 to 10 uM after 24 hrs by flow cytometry
# [8] = test system: MCF7; experiment: Antiproliferative activity against human MCF7 cells by MTT assay; in short: as §2
# [9] = test system: SF-268; experiment: Antiproliferative activity against human SF268 cells by MTT assay; in short: as §2
IC50 [4] [nM],IC50 [5] [nM],IC50 [8] [nM],SMILES,Activity [1],Activity [2],IC50 [3] [nM],Activity [6],Activity [7],IC50 [9] [nM]
,,,COC(=O)Nc1nc2cc(C(=O)c3cccs3)ccc2[nH]1,Active,Active,,,,
10,,,COc1cccc2c1C(=O)c1c(O)c3c(c(O)c1C2=O)C[C@@](O)(C(=O)CO)C[C@@H]3O[C@H]1C[C@H](N)[C@H](O)[C@H](C)O1 [DOXORUBICIN],,,1110,,,
4300,2800,1500,C=C1CC[C@H]2C(C)(C)CCC[C@]2(C)[C@H]1CC1=C(O)C(=O)C(CO)=CC1=O [TAURANIN],,,3500,Active,Active,1800
